Sampled rows, rich in hits. Any-hit rate of the full collection: about 1.9%.
GRK2 inh – human GRK2 inhibition via aptamer displacement | P25098 | bead flow cytometry, FAM-aptamer displacement from GRK2 | inhibition of aptamer binding, % at 10 µM | 330,000 compounds, 0.59% hits | AID 488847;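 active = inhibition of aptamer binding above 40%, roughly 3 SD of noise, on plates passing a quality check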;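 note: median bead fluorescence of bound FAM aptamer so fluorescent compounds give negative values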
Rin1-Abl PPI inh – blocks binding of human Rin1 to Abl; AID 588664; inhibition, % at 7.35 µM; TR-FRET Rin1/Abl binding, biochemical; 360,000 compounds, 0.4% hits; in the data active = inhibition above about 5%, passing the limit was not always enough
SR-BI DiI inh – mouse SR-BI HDL lipid transfer inhibition; inhibition, % at 12.5 µM; ldlA[mSR-BI] CHO cells, DiI-HDL uptake fluorescence, 3 h; 320,000 compounds, 0.96% hits; Q61009;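 active = mean replicate inhibition of at least 70% and a set share of replicates each scoring 70 or more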;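 note: 0% = median of neutral control wells and 100% = median of positive control wells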
Target sequence (Q61009 whole entry, looked up): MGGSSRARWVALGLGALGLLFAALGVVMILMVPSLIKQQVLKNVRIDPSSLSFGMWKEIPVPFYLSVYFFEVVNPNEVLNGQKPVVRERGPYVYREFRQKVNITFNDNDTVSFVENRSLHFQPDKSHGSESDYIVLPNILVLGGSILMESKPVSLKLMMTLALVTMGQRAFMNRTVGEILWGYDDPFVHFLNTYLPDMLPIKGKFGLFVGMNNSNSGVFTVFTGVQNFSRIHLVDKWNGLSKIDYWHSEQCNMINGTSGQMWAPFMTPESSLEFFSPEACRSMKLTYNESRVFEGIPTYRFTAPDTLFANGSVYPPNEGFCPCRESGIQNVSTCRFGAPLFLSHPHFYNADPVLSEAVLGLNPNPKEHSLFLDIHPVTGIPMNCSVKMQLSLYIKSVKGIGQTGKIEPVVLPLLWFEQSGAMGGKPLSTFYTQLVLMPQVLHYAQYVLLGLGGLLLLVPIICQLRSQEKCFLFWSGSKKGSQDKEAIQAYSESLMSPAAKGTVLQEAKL
SR-BI uptake up – activators of SR-BI mediated HDL lipid uptake; CHO ldlA[mSR-BI] cells, DiI-HDL uptake fluorescence, 3 h; 100 = double the neutral-control signal; activation, % at 12.5 µM; 320,000 compounds, 0.096% hits; AID 504775;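 active = mean replicate activation of at least 60% and every replicate at or above 60%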;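 note: 0% = median plate neutral-control signal and 100% = twice that signal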
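Test system: SR-BI-overexpressing, LDLR-lacking CHO cells; Medium: Ham's F12 with 0.5% BSA, HEPES 25 mM, pH 7.4; Schedule: 3 h, 37 °C; Technique: bottom-read fluorescence, 550/595 nm.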
An asterisk follows results filed as active; i = inactive; . = not tested or not shown.

SMILES	GRK2 inh	Rin1-Abl PPI inh	SR-BI DiI inh	SR-BI uptake up
Cc1cc(/C=N/NC(=O)c2ccncc2)c(C)n1-c1cccc(C(F)(F)F)c1	0	0	74*	-74
COc1ccc(NC(=O)Nc2cccc3ccccc23)c(OC)c1	7	0	71*	-71
O=C(/C=C/c1ccc2c(c1)OCO2)Nc1nc(-c2ccccc2)cs1	0	-1	20	-20
NS(=O)(=O)c1ccc(NC(=O)c2cccc(N3C(=O)c4ccccc4C3=O)c2)cc1	5	-2	14	-14
Cc1cnc(CNC(=O)c2ccc3sc([C@H]4C[C@H](O)[C@@H](CO)O4)nc3c2)cn1	.	-3	.	.
C=C(NC(=O)C(=C)NC(=O)c1csc(C2=NC3c4csc(n4)C4NC(=O)c5csc(n5)C(C(C)(O)C(C)O)NC(=O)C5CSC(=N5)/C(=C/C)NC(=O)C(C(C)O)NC(=O)c5csc(n5)C3(CC2)NC(=O)C(C)NC(=O)C(=C)NC(=O)C(=C)NC(=O)C(C(C)C)NC2C=Cc3c(C(C)O)cc(nc3C2O)C(=O)OC4C)n1)C(N)=O (centres undefined)	.	-1	-143	143*
O=C(N/N=C/c1cccc(F)c1)c1cc(-c2ccco2)nc2ccccc12	43*	-5	30	-30
COc1ccc(/C(C)=N/NC(=O)c2ccc(CSc3cccc4cccnc34)cc2)cc1OC	1	-4	90*	-90
COCC(=O)N1CCC(Oc2ccc(C(=O)NC3Cc4ccccc4C3)cc2)CC1	4	2	35	-35
COc1ccc(C(NC(=O)C2CCN(CCOc3ccc(Cl)cc3)CC2)c2cccs2)cc1 (centres undefined)	.	2	.	.
CC1=NN(c2ccccc2)C(=O)/C1=C/c1cc(C)n(C2CC2)c1C	1	-3	72*	-72
CCN(c1ccccc1)S(=O)(=O)c1cccc(C(=O)NCCOc2ccccc2OC)c1	.	3	46	-46
CCc1ccc(C(C#N)=CC=Cc2ccccc2)cc1	.	1	.	.
O=C(Nc1ccc(Cl)c(S(=O)(=O)N2CCOCC2)c1)c1cc(-c2ccccn2)nc2ccccc12	0	2	83*	-83
CC(SC(C)C(=O)NN=Cc1cccc(F)c1)C(=O)NN=Cc1cccc(F)c1 (centres undefined)	.	-1	13	-13
CC(C)(C)NC(=O)C(=O)NNC(=O)C12CC3CC(CC(C3)C1)C2	0	1	-111	111*
CC1=NOC(=O)/C1=C\c1ccc(-c2ccc(Cl)cc2Cl)o1	.	-2	129*	-129
Cn1nc(C(=O)Nc2cc(Cl)ccc2N2CCCC2)c2ccccc2c1=O	0	0	93*	-93
CCCOc1ccc(/C=N/Nc2ccccc2[N+](=O)[O-])c(OCCC)c1	2	2	104*	-104
Cc1nn(Cc2ccccc2)c(C)c1NC(=O)CCCn1nc([N+](=O)[O-])c(Cl)c1C	1	3	24	-24
Cc1ccc(C(=O)NCC(=O)OCC(=O)c2c(N)n(C)c(=O)n(C)c2=O)cc1C	2	0	-5	5
COC(=O)C1=C(CS(=O)(=O)c2ccccc2)NC(=O)NC1c1ccc(OC)c(OC)c1 (centres undefined)	0	-3	-7	7
CN(C)C(=O)CCc1ccc2c3c([nH]c2c1)[C@]1(C)[C@@H](C(=O)N2CCCCC2)C[C@H](CC(=O)NCCCn2ccnc2)C(=O)N1CC3	3	-7	-16	16
CCNC(=O)C1(C)CCN(C(=O)c2ccc(C(F)(F)F)cc2)C1 (centres undefined)	.	0	.	.
COc1ccc2c(c1)CCO[C@]21O[C@H](CCO)C[C@H](O)[C@H]1O	.	3	.	.
SMILES	GRK2 inh	Rin1-Abl PPI inh	SR-BI DiI inh	SR-BI uptake up
N#Cc1nc(-c2ccc(OCc3ccccc3)cc2)oc1N1CCOCC1	2	1	71*	-71
CCOC(=O)c1ccc(NC(=O)CCS(=O)(=O)c2ccc(Br)s2)cc1	3	3	5	-5
CN1C(=O)/C(=C/c2ccc(OCc3ccccc3F)cc2)NC1=S	2	2	21	-21
COc1ccc(-c2nc(NC(C)=O)sc2-c2ccccc2)cc1	0	-4	68	-68
COc1ccc(Cl)cc1NC(=O)CN(C)CC(=O)Nc1ccccc1N1CCOCC1	0	2	78*	-78
Cc1ccc(S(=O)(=O)NC2=C(N3CCN(Cc4ccccc4)CC3)C(=O)c3ccccc3C2=O)cc1	0	-7	27	-27
O=C(NNC(=O)c1cc(-c2ccncc2)nc2ccccc12)c1ccccc1O	0	0	94*	-94
O=C(N/N=C/c1ccc(O)c2ncccc12)c1cccc(Br)c1	0	4	72*	-72
CC1=CC(=O)c2c(O)ccc(O)c2C1=O	46*	.	.	.
COc1ccc2c(c1)C1NC(=S)NC(C)(O2)C1C(=O)Nc1ccc(Cl)cc1 (centres undefined)	4	0	80*	-80
C(=Nc1ccc(Nc2ccccc2)cc1)c1ccc2ccccc2c1	3	14*	-4	4
COc1cccc(NC(=O)/C=C/c2ccccc2[N+](=O)[O-])c1	3	-1	18	-18
CCOc1ccc(NC(=O)CN(C)C(=O)c2ccc3c(c2)C(=O)N(CCC(C)C)C3=O)cc1OCC	0	-1	78*	-78
COC(=O)c1ccccc1NC(=O)CCCOc1cc(=O)n(C)c2ccccc12	.	1	.	.
O=C(Cn1nc(-c2ccccc2)ccc1=O)Nc1ccc(-n2cnnn2)cc1	0	-1	-116	116*
CCOC(=O)C1CCCN(C(=O)c2ccc(SC(F)(F)F)cc2)CC1 (centres undefined)	.	-6	.	.
COc1cccc2cc(CC(=O)c3ccccc3)c(=O)oc12	2	2	2	-2
CCCCN(C(=O)COC(=O)C1(c2ccccc2)CC1)c1c(N)n(CCC)c(=O)[nH]c1=O	.	1	.	.
COc1ccc(-n2cc(CNCc3cccnc3)c(-c3cccc(F)c3)n2)cc1	0	2	24	-24
Cc1cc(NC(=O)CSc2nc(-c3cccnc3)ccc2C#N)no1	0	2	23	-23
Cc1c(C(=O)Nc2ccc(F)c(F)c2)oc2ccc(S(=O)(=O)N3CCCCC3)cc12	5	1	75*	-75
COc1ccc2c(c1)OC[C@H]1[C@H]2N2C(=O)c3cc(OC)ccc3NC(=O)[C@@]2(C)[C@H]1c1ccccc1	.	2	73*	-73
Cn1c(=O)c2nc3ccccc3nc2n(C)c1=O	1	-4	-3	3
Cc1ccc(C(=O)Nc2cccc(Oc3ccccc3)c2)o1	0	0	30	-30
O=C(Cn1ncc2c1-c1ccccc1OC2)Nc1ccc(S(=O)(=O)N2CCCCC2)cc1	1	12*	16	-16
CCn1c(C)c(C)c2cc(C(=O)Nc3cccc(Cl)c3)ccc21	0	0	101*	-101
CC(=O)c1sc(NC(=O)c2cc(-c3ccccc3)nn2-c2ccccc2)nc1C	1	-3	80*	-80
COc1ccc(OC)c(NC(=O)c2cc(-c3cc(C)cc(C)c3O)n[nH]2)c1	0	4	77*	-77
Cc1ccc(CNc2ncnc3c2cnn3C2CCCCO2)cc1 (centres undefined)	.	4	4	-4
